In ChEMBL document CHEMBL3286182, “4-aminoquinolone piperidine amides: noncovalent inhibitors of DprE1 with long residence time and potent antimycobacterial activity” (J Med Chem, 2014):
Values after ≈ are worked out from the molar mass of the structure shown. Active and inactive are the calls of the source. The calls are words filed in the database; no cut-off is given here.

Columns and labels:
[1] = test system: Mycobacterium tuberculosis; test: Antimycobacterial activity against Mycobacterium tuberculosis over expressing InhA after 5 days by standard microdilution method; format: functional; settings: 120 h
[2] = test system: Mycobacterium tuberculosis; test: Antimycobacterial activity against Mycobacterium tuberculosis over expressing DprE1 after 5 days by standard microdilution method; format: functional; settings: 120 h
[3] = test system: Mycobacterium tuberculosis; test: Antimycobacterial activity against Mycobacterium tuberculosis over expressing TopA after 5 days by standard microdilution method; format: functional; settings: 120 h
[4] = test system: Mycobacterium tuberculosis; test: Antimycobacterial activity against Mycobacterium tuberculosis H37Rv after 5 days by standard microdilution method; format: functional; settings: 120 h
[5] = test system: Mycobacterium tuberculosis; test: Antimycobacterial activity against Mycobacterium tuberculosis over expressing PimA after 5 days by standard microdilution method; format: functional; settings: 120 h
Cytochrome P450 3A4 = Cytochrome P450 3A4 (Homo sapiens, UniProt P08684); test: Inhibition of CYP3A4 (unknown origin); format: ADME
How it was run: (§1)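 CYP inhibition IC50 measured on isoforms CYP3A4, CYP2D6, CYP2C9, CYP2C19 and CYP1A2.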

Cytochrome P450 2D6 = Cytochrome P450 2D6 (Homo sapiens, UniProt P10635); test: Inhibition of CYP2D6 (unknown origin); format: ADME; how it was run: as §1
[6] = Permeability of the compound from basolateral to apical side in human Caco2 cells; format: ADME, cell-based; settings: Caco-2, read-out: permeability
[7] = Permeability of the compound from apical to basolateral side in human Caco2 cells; format: ADME, cell-based; settings: Caco-2, read-out: permeability
[8] = Inhibition of Mycobacterium smegmatis recombinant DprE1 using farnesylphosphoryl-beta-D-ribofuranose as substrate assessed as conversion of amplex red to resorufin after 30 mins; set-up: species or system Mycolicibacterium smegmatis
How it was run: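 Msm DprE1 (thioredoxin-6His fusion of Msm Rv3790) at 75 nM, preincubated 30 min with 10 μM FAD. Buffer: 50 mM glycylglycine pH 8.5, 200 mM potassium glutamate, 0.002% Brij-35, 2% DMSO, 25 °C. Started with 300 μM farnesylphosphoryl-β-D-ribofuranose, 0.01 mg/mL HRP and 50 μM Amplex Red.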

Cytochrome P450 2C19 = Cytochrome P450 2C19 (Homo sapiens, UniProt P33261); test: Inhibition of CYP2C19 (unknown origin); format: ADME; how it was run: as §1
[9] = Cytotoxicity against human A549 cells after 72 hrs by resazurin based fluorescence assay; format: cell-based; settings: read-out: MIC
How it was run: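 Cytotoxicity read as MMIC, the MIC on the A549 cell line.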

[10] = Solubility of the compound in 0.1 M phosphate buffer at pH 7.4 after 24 hrs by UV and MS analysis; format: physicochemical
[11] = Intrinsic clearance in rat cryopreserved hepatocytes assessed per 10^6 cells at 1 uM up to 120 mins by LC-MS/MS analysis; format: ADME, cell-based, Hepatocyte; settings: read-out: CLH
Cytochrome P450 1A2 = biological target: T1, Cytochrome P450 1A2 (Homo sapiens, UniProt P05177); test: Inhibition of CYP1A2 (unknown origin); format: ADME; how it was run: as §1
T1 sequence (P05177 whole entry): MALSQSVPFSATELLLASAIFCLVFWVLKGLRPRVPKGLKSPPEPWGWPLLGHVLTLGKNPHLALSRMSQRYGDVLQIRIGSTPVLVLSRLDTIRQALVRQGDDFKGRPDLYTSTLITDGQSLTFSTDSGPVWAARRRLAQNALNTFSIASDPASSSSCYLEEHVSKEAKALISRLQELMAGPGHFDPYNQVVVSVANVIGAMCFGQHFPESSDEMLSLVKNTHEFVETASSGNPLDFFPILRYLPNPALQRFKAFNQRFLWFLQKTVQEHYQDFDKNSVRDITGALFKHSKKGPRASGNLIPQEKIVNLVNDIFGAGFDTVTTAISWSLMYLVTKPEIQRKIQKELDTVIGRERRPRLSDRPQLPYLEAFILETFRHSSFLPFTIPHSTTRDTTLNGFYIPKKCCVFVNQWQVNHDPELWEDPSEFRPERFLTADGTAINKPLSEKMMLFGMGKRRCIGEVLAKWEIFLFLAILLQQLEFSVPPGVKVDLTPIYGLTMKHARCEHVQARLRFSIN

[12] = biological target: Voltage-gated inwardly rectifying potassium channel KCNH2 (Homo sapiens, UniProt Q12809); test: Inhibition of human ERG by medium-throughput electrophysiology
[13] = Octanol-water partition coefficient, log D of the compound by shake-flask method; format: physicochemical
Adenosine receptor A1 = biological target: T2, Adenosine receptor A1 (Homo sapiens, UniProt P30542); test: Inhibition of adenosine A1 receptor (unknown origin)
T2 sequence (P30542 whole entry): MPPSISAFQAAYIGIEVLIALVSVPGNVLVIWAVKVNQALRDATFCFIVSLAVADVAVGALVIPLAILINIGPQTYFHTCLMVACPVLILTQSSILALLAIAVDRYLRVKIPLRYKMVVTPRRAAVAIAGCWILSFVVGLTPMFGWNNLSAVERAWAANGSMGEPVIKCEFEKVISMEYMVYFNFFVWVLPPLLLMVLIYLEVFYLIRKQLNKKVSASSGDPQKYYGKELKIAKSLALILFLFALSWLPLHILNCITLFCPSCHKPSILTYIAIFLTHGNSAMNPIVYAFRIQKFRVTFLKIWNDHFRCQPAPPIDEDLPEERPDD
How it was run: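 Secondary pharmacology panel of binding, enzyme and functional assays covering 24 molecular targets. Activity recorded as a defined Ki/IC50/EC50.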

Cytochrome P450 2C9 = Cytochrome P450 2C9 (Homo sapiens, UniProt P11712); test: Inhibition of CYP2C9 (unknown origin); format: ADME; how it was run: as §1
[14] = Intrinsic clearance in human liver microsomes at 1 uM up to 30 mins by LC-MS/MS analysis; format: ADME; settings: read-out: CLH
[15] = Fraction unbound in human plasma at 20 uM after 18 hrs by equilibrium dialysis method; format: ADME, cell-free
[16] = Inhibition of Mycobacterium smegmatis DprE1 Y321H mutant using farnesylphosphoryl-beta-D-ribofuranose as substrate assessed as conversion of amplex red to resorufin after 30 mins; set-up: species or system Mycolicibacterium smegmatis
How it was run: (§2)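 Recombinant M. smegmatis DprE1 (thioredoxin-6His fusion), wild type or Y321H, 75 nM. Enzyme was preincubated 30 min in FAD assay mix: 50 mM glycylglycine pH 8.5, 200 mM potassium glutamate, 10 μM FAD, 0.002% Brij-35, 2% DMSO. Reaction was started with 300 μM farnesylphosphoryl-β-D-ribofuranose, 0.01 mg/mL HRP and 50 μM amplex red at 25 °C.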

[17] = test system: Mycobacterium tuberculosis; test: Antimycobacterial activity against Mycobacterium tuberculosis H37Rv under hypoxic condition after 6 days by resazurin assay; format: functional
[18] = test system: Mycolicibacterium smegmatis; test: Ratio of IC50 for Mycobacterium smegmatis DprE1 Y321H mutant to IC50 for Mycobacterium smegmatis recombinant wild type DprE1; how it was run: as §2
Escherichia coli [19] = test: Antimicrobial activity against Escherichia coli ARC524 at 100 uM; format: functional, organism-based
How it was run: (§3)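 Nonmycobacterial panel of Candida albicans, Gram-negative and Gram-positive pathogens.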

Pseudomonas aeruginosa [20] = test: Antimicrobial activity against Pseudomonas aeruginosa ARC545 at 100 uM; format: functional, organism-based; how it was run: as §3
Haemophilus influenzae [21] = test: Antimicrobial activity against Haemophilus influenzae ARC158 at 100 uM; format: functional, organism-based; how it was run: as §3
Staphylococcus aureus = test: Antimicrobial activity against Staphylococcus aureus ARC517 at 100 uM; format: functional, organism-based; how it was run: as §3
[22] = test system: Mycolicibacterium smegmatis; test: Antimicrobial activity against Mycobacterium smegmatis ATCC 607 at 100 uM; format: functional, organism-based
Pseudomonas aeruginosa [23] = test: Antimicrobial activity against Pseudomonas aeruginosa ARC546 at 100 uM; format: functional, organism-based; how it was run: as §3
[24] = test system: Mycolicibacterium smegmatis; test: Antimicrobial activity against Mycobacterium smegmatis mc2155 at 100 uM; format: functional, organism-based; settings: str. MC2 155
Streptococcus pneumoniae = test: Antimicrobial activity against Streptococcus pneumoniae ARC548 at 100 uM; format: functional, organism-based; how it was run: as §3
Escherichia coli [25] = test: Antimicrobial activity against Escherichia coli ARC523 at 100 uM; format: functional, organism-based; how it was run: as §3
Klebsiella pneumoniae = test: Antimicrobial activity against Klebsiella pneumoniae ARC1865 at 100 uM; format: functional, organism-based; how it was run: as §3
Candida albicans = test: Antimicrobial activity against Candida albicans ARC527 at 100 uM; format: functional, organism-based; how it was run: as §3
Haemophilus influenzae [26] = test: Antimicrobial activity against Haemophilus influenzae ARC446 at 100 uM; format: functional, organism-based; how it was run: as §3

Cytochrome P450 2C19, sequence (P33261 whole entry): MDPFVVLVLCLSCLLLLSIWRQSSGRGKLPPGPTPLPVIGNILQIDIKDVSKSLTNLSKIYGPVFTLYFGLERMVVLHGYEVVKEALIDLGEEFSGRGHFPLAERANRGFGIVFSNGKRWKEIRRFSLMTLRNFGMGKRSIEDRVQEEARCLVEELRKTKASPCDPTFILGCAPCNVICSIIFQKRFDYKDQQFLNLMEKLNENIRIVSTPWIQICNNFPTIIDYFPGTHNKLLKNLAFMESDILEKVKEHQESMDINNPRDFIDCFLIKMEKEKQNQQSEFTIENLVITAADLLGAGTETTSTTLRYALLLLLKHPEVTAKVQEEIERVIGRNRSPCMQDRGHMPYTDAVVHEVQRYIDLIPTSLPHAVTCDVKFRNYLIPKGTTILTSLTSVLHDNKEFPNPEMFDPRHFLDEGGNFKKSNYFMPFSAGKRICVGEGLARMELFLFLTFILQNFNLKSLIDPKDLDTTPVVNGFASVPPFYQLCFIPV
Voltage-gated inwardly rectifying potassium channel KCNH2, sequence (Q12809 whole entry): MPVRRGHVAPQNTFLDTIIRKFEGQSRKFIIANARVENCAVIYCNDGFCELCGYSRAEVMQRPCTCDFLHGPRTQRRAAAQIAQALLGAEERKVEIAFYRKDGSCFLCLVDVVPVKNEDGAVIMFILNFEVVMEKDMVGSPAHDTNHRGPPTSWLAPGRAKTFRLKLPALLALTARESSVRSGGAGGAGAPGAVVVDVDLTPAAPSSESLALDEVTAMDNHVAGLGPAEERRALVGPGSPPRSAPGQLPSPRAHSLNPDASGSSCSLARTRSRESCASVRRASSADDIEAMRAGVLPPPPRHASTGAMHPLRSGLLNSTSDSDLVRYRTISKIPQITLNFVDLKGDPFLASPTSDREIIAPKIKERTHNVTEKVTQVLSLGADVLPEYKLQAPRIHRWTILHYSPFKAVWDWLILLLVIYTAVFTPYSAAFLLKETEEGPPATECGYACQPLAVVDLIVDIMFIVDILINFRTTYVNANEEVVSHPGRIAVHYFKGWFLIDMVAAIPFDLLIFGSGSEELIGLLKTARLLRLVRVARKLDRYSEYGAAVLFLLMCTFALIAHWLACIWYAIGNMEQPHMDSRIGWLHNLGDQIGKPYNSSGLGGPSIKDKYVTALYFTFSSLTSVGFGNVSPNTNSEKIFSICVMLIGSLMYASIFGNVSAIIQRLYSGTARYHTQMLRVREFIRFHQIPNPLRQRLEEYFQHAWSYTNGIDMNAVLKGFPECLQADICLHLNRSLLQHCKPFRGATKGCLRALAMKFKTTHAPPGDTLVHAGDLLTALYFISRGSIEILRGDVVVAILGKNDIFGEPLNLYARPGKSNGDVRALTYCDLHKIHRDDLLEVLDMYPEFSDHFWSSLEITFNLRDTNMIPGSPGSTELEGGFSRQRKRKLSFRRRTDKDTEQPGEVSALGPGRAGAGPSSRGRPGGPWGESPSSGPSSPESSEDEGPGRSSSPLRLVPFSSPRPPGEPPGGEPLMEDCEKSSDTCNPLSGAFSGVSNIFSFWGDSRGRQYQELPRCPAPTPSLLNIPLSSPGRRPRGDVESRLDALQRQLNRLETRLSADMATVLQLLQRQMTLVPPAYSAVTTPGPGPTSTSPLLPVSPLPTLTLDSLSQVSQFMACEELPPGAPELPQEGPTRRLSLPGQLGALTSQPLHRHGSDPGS
Cytochrome P450 2D6, sequence (P10635 whole entry): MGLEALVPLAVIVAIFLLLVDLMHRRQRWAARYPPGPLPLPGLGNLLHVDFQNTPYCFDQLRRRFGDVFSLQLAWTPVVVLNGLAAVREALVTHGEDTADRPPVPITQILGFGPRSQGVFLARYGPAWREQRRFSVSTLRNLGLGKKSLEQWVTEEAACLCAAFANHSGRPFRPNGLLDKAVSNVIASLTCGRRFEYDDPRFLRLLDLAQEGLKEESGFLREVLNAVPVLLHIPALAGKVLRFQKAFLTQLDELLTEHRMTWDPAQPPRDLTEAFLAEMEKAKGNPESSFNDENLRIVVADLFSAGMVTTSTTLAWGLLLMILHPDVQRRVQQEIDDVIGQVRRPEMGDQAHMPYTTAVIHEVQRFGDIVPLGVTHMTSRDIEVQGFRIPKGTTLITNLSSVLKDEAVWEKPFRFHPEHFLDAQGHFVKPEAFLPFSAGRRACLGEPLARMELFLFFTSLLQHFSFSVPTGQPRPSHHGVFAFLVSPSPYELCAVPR
Cytochrome P450 2C9, sequence (P11712 whole entry): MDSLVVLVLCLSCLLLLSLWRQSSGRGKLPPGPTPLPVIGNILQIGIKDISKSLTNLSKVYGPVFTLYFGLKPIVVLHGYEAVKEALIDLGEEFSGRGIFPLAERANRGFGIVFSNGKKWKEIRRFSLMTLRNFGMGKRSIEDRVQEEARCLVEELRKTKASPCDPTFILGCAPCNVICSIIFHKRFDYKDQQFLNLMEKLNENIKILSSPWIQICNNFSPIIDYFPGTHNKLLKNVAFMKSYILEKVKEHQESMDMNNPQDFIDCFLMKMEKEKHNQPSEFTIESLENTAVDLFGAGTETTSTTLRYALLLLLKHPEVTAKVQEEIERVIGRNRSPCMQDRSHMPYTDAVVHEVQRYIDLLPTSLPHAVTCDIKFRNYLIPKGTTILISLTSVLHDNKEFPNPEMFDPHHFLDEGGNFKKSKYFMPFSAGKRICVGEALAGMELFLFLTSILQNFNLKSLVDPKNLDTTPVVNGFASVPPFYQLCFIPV
Cytochrome P450 3A4, sequence (P08684 whole entry, canonical isoform): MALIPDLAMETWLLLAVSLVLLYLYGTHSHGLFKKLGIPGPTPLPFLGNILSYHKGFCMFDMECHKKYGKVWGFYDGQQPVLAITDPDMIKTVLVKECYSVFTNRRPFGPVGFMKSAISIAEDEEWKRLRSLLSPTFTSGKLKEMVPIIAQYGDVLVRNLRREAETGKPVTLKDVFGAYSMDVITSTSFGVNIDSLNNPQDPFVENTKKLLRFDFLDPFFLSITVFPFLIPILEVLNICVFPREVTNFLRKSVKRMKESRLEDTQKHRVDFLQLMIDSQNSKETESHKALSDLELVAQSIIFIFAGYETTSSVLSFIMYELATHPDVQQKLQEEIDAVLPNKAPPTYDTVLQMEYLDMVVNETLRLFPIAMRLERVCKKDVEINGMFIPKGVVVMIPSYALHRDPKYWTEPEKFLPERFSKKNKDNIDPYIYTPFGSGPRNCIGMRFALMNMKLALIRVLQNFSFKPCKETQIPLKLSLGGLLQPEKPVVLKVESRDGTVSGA

NNC(=O)c1ccncc1 [ISONIAZID]
MIC [1]: > 7.25 µM
MIC [2]: 0.22 µM (≈ 0.0302 µg/mL)
MIC [3]: 0.45 µM (≈ 0.0617 µg/mL)
MIC [4]: 0.45 µM (≈ 0.0617 µg/mL)
MIC [5]: 0.22 µM (≈ 0.0302 µg/mL)

COc1nc2ccc(Br)cc2cc1[C@@H](c1ccccc1)[C@@](O)(CCN(C)C)c1cccc2ccccc12 [BEDAQUILINE]
MIC [1]: 1.6 µM (≈ 0.889 µg/mL)
MIC [2]: 1.6 µM (≈ 0.889 µg/mL)
MIC [3]: 0.8 µM (≈ 0.444 µg/mL)
MIC [4]: 0.78 µM (≈ 0.433 µg/mL)
MIC [5]: 0.8 µM (≈ 0.444 µg/mL)

Cc1onc(C(=O)N2[C@@H]3CC[C@H]2C[C@@H](Nc2cc(=O)n(C)c4cc(F)c(F)cc24)C3)c1C
INH (Cytochrome P450 3A4): > 30 µM
INH (Cytochrome P450 2D6): > 30 µM
Papp B→A [6]: 13 ×10⁻⁶ cm/s
Papp A→B [7]: 23 ×10⁻⁶ cm/s
IC50 [8]: 0.017 µM
INH (Cytochrome P450 2C19): > 30 µM
MCC at 72 h [9]: > 50 µM
solubility at 24 h [10]: 6 µM (≈ 2.65 µg/mL)
hepatocyte CLint at 1 µM [11]: 56 µL/min/1e6 cells
MIC [4]: 0.12 µM (≈ 0.0531 µg/mL)
INH (Cytochrome P450 1A2): > 30 µM
IC50 [12]: 16 µM
logD [13]: 2.8
IC50 (Adenosine receptor A1): 8 µM
INH (Cytochrome P450 2C9): > 30 µM
microsomal CLint at 1 µM [14]: 107 µL/min/mg
fraction unbound at 18 h, 20 µM [15]: 0.03

C[C@H]1C[C@H](Nc2cc(=O)[nH]c3cc(F)c(F)cc23)CCN1C(=O)c1cnn(C)c1Cl
IC50 [8]: 0.021 µM
IC50 [16]: 1.03 µM
Activity [17]: inactive
fold change (FC) [18]: 47
MIC [2]: 12.5 µM (≈ 5.45 µg/mL)
MIC [4]: 0.39 µM (≈ 0.17 µg/mL)

Cn1ncc(C(=O)N2CCC(Oc3cc(=O)[nH]c4ccccc34)CC2)c1Cl
Activity (Escherichia coli [19]): inactive
Activity (Pseudomonas aeruginosa [20]): inactive
Activity (Haemophilus influenzae [21]): inactive
Activity (Staphylococcus aureus): inactive
IC50 [8]: 8 µM
Activity [22]: inactive
Activity [17]: inactive
Activity (Pseudomonas aeruginosa [23]): inactive
Activity [24]: inactive
Activity (Streptococcus pneumoniae): inactive
Activity (Escherichia coli [25]): inactive
MIC [4]: 50 µM (≈ 19.3 µg/mL)
Activity (Klebsiella pneumoniae): inactive
Activity (Candida albicans): inactive
Activity (Haemophilus influenzae [26]): inactive

CO[C@H]1/C=C/O[C@@]2(C)Oc3c(C)c(O)c4c(O)c(c(/C=N/N5CCN(C)CC5)c(O)c4c3C2=O)NC(=O)/C(C)=C\C=C\[C@H](C)[C@H](O)[C@@H](C)[C@@H](O)[C@@H](C)[C@H](OC(C)=O)[C@@H]1C [RIFAMPIN]
MIC [1]: 0.01 µM (≈ 0.00823 µg/mL)
MIC [2]: 0.01 µM (≈ 0.00823 µg/mL)
MIC [3]: 0.03 µM (≈ 0.0247 µg/mL)
MIC [4]: 0.01 µM (≈ 0.00823 µg/mL)
MIC [5]: 0.004 µM (≈ 0.00329 µg/mL)
